For assay [1], the system named is Bel-7402. The assay can be described thus: Antiproliferative activity against human Bel7402 cells after 72 hrs by MTT assay. The format is functional, cell-based. The conditions noted are these: Bel-7402, 72 h. In short, it runs like this:
(§1)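 MGC-803 and MCF-7 cells grown in DMEM (MCF-7 with 1× NEAA); Bel-7402 and K562 grown in RPMI 1640; all media with 10% FBS. Cells seeded at 3500/well, pre-incubated 24 h, then exposed to compounds in fresh medium (DMSO ≤0.25%) for 72 h at 37 °C. MTT read-out at 570 nm. Quadruplicate wells, repeated three times; means ± SD (n = 3).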

Assay [2] concerns MGC-803. The assay can be described thus: Antiproliferative activity against human MGC803 cells after 72 hrs by MTT assay. In kind it is functional, cell-based. The conditions noted are these: MGC-803, 72 h. In short, it runs like this:
as §1

Assay [3] has as its system MCF7. The assay can be described thus: Antiproliferative activity against human MCF7 cells after 72 hrs by MTT assay. In kind it is functional, cell-based. The settings on record: MCF7, 72 h. The gist of the method:
as §1
(In general: Tetrazolium assays rely on reduction of a dye to a coloured formazan, in cell work by metabolically active cells.)

The subject of assay [4] is K562. The assay can be described thus: Antiproliferative activity against human K562 cells after 72 hrs by MTT assay. The format is functional, cell-based. The conditions noted are these: K562, 72 h. The gist of the method: as §1
For assay [5], the system named is NCI-H460. The assay can be described thus: Antiproliferative activity against human NCI-H460 cells after 48 hrs by MTT assay. In kind it is functional, cell-based. The settings on record: NCI-H460, 48 h. In short, it runs like this: (§2)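 Colorimetric MTT assay. KB-3-1, NCI-H460 and Bel-7404 cells were seeded at 4000 cells/well; resistant KB/CP4, NCI-H460/MX20 and Bel-7404/CP20 were seeded at 7000 cells/well. Cells were pre-incubated 24 h at 37 °C, 5% CO2, then exposed to a compound concentration series for 48 h with DMSO ≤0.25%. Absorbance read at 570 nm. Quadruplicate wells, three repeats; means ± SD.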

Assay [6] can be described thus: Antiproliferative activity against human NCI-H460/MX20 cells after 48 hrs by MTT assay. In kind it is functional, cell-based. The conditions noted are these: NCI-H460/MX20, 48 h. In short, it runs like this: as §2
Assay [7] can be described thus: Antiproliferative activity against human KB/CP4 cells after 48 hrs by MTT assay. In kind it is functional, cell-based. The settings on record: KB/CP4, 48 h. The gist of the method:
as §2

Assay [8] in a line: Antiproliferative activity against human BEL7404/CP20 cells after 48 hrs by MTT assay. In kind it is functional, cell-based. The settings on record: BEL7404/CP20, 48 h. In short, it runs like this:
as §2

Assay [9] concerns KB 3-1. The assay can be described thus: Antiproliferative activity against human KB-3-1 cells after 48 hrs by MTT assay. In kind it is functional, cell-based. The settings on record: KB 3-1, 48 h. In short, it runs like this: as §2
Assay [10] can be described thus: Selectivity ratio of IC50 for human KB/CP4 cells to IC50 for human KB-3-1 cells.
Assay [11] has as its system BEL-7404 tumor cell line. The assay can be described thus: Antiproliferative activity against human Bel7404 cells after 48 hrs by MTT assay. The conditions noted are these: BEL-7404, 48 h. The format is functional, cell-based. The gist of the method: as §2
Assay [12] has as its system MCF7. The assay can be described thus: Cytotoxicity against human MCF7 cells at 10 to 50 uM after 24 hrs by LDH assay. In kind it is functional, cell-based. In short, it runs like this:
(§3)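 Membrane integrity assay on MCF-7 and Bel-7402 cells seeded at ~5 × 10^3 per well for 24 h, then given compounds at 10, 20 or 50 μM. Culture medium collected and assayed with CytoTox-ONE LDH reagent for 10 min, followed by stop solution. Fluorescence read at Ex 560/Em 590 nm. Expressed as percentage of unstimulated cells.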

The test system of assay [13] is Bel-7402. The assay can be described thus: Cytotoxicity against human Bel7402 cells at 10 to 50 uM after 24 hrs by LDH assay. In kind it is functional, cell-based. In short, it runs like this: as §3

Active and inactive are the calls of the source. The calls are words filed in the database; no cut-off is given here.

As usually defined, the IC50 is the concentration that inhibits the measured activity by half. Turning to `C=C1C(=O)[C@]23[C@H](OC(=O)CCCC)[C@H]1CC[C@H]2[C@]12C=CCC(C)(C)[C@H]1[C@H](O)[C@]3(O)OC2`, the half-maximal inhibitory concentration (IC50) is 6 µM in [1], 6.19 µM in assay [2], 2.49 µM in assay [3] and 1.74 µM in [4].

As for `C=C1C(=O)[C@]23[C@H](OC(=O)c4ccnc(Cl)c4)[C@H]1CC[C@H]2[C@]12C=CC(=O)C(C)(C)[C@H]1[C@H](O)[C@]3(O)OC2`, the half-inhibitory concentration (IC50) in assay [1] came to 3.3 µM; in assay [2] it was 3.76 µM; in [3] it was 5.15 µM; in assay [4], 2.94 µM.

On to `C=C1C(=O)[C@]23[C@H](OC(=O)/C=C/c4ccccc4OC)[C@H]1CC[C@H]2[C@]12C=CCC(C)(C)[C@H]1[C@H](O)[C@]3(O)OC2`, for which the IC50 in [1] came to 2.22 µM; in assay [5], 5.31 µM; in assay [6], 5.53 µM; in [7], 4.61 µM; in assay [2] it was 2.46 µM; in assay [8], 6.87 µM. Also, the concentration for half-maximal inhibition (IC50) in assay [9] stood at 8.31 µM; in [3] it was 0.82 µM; in assay [11] it was 6.06 µM; in assay [4], 0.43 µM. Further, the “Ratio IC50” value in [10] is given as less than 1.

In the case of `C=C1C(=O)[C@]23[C@H](OC(=O)c4cc(C)ccc4C)[C@H]1CC[C@H]2[C@]12C=CCC(C)(C)[C@H]1[C@H](O)[C@]3(O)OC2`, the IC50 came to 7.11 µM in assay [1], 6.94 µM in assay [2], 6.14 µM in [3] and 4.19 µM in assay [4].

Turning to `C=C1C(=O)[C@]23[C@H](OC(C)=O)[C@H]1CC[C@H]2[C@]12C=CC(=O)C(C)(C)[C@H]1[C@H](O)[C@]3(O)OC2`, the IC50 is 3.61 µM in assay [1], 5.19 µM in assay [2], 9.41 µM in assay [3] and 4.64 µM in [4].

For `C=C1C(=O)[C@]23[C@H](OC(C)=O)[C@H]1CC[C@H]2[C@]12C=CCC(C)(C)[C@H]1[C@H](O)[C@]3(O)OC2`, the IC50 in assay [1] turned out to be 1.67 µM; in assay [2], 1.82 µM; in [3], 2.57 µM; in assay [4] it was 1.67 µM.

For `C=C1C(=O)[C@]23[C@H](OC(=O)c4cccc(Cl)c4)[C@H]1CC[C@H]2[C@]12C=CCC(C)(C)[C@H]1[C@H](O)[C@]3(O)OC2`, the IC50 amounted to 4.16 µM in assay [1], 3.65 µM in [2], 2.8 µM in [3] and 2.23 µM in assay [4].

With `C=C1C(=O)[C@]23[C@H](OC(=O)C4CCCCC4)[C@H]1CC[C@H]2[C@]12C=CCC(C)(C)[C@H]1[C@H](O)[C@]3(O)OC2`, the IC50 in [1] was determined as 4.06 µM; in [2], 3.6 µM; in [3] it was 5.83 µM; in assay [4], 3.22 µM.

Consider `C=C1C(=O)[C@]23[C@H](OC(=O)c4ccc([N+](=O)[O-])cc4)[C@H]1CC[C@H]2[C@]12C=CCC(C)(C)[C@H]1[C@H](O)[C@]3(O)OC2`, for which the IC50 came out at 5.14 µM in assay [1], 6.39 µM in assay [2], 4.47 µM in [3] and 1.7 µM in [4].

On to `O=c1[nH]cc(F)c(=O)[nH]1` [FLUOROURACIL], for which the IC50 in [1] came to 2.25 µM; in assay [2], 3.12 µM; in [3] it was 1.75 µM; in assay [4] it was 3.54 µM.

In the case of `C=C1C(=O)[C@]23[C@H](OC(=O)c4c(OC)cccc4OC)[C@H]1CC[C@H]2[C@]12C=CCC(C)(C)[C@H]1[C@H](O)[C@]3(O)OC2`, the concentration for half-maximal inhibition (IC50) came to 45.3 µM in [1], 21.2 µM in assay [2], 12.5 µM in assay [3] and 6.85 µM in [4].

As to `C=C1C(=O)[C@]23[C@H](OC(=O)c4cc(F)c(F)c(F)c4F)[C@H]1CC[C@H]2[C@]12C=CCC(C)(C)[C@H]1[C@H](O)[C@]3(O)OC2`, the IC50 in [1] was 1.58 µM; in assay [2] it was 1 µM; in [3] it was 2.11 µM; in assay [4], 1.83 µM.

For `C=C1C(=O)[C@]23[C@H](OC(=O)c4ccc(Br)cc4)[C@H]1CC[C@H]2[C@]12C=CCC(C)(C)[C@H]1[C@H](O)[C@]3(O)OC2`, the IC50 in [1] is 1.06 µM; in assay [5], 5.31 µM; in assay [6] it was 4.73 µM; in assay [7] it was 3.24 µM; in [2] it was 2.01 µM; in [8], 6.05 µM. Also, the IC50 was 5.82 µM in assay [9], 0.14 µM in [3], 5.35 µM in [11] and 0.33 µM in assay [4]. Besides, in assay [10], the “Ratio IC50” value was less than 1.

Consider `C=C1C(=O)[C@]23[C@H](OC(=O)c4cccc(C)c4C)[C@H]1CC[C@H]2[C@]12C=CCC(C)(C)[C@H]1[C@H](O)[C@]3(O)OC2`, for which the IC50 came out at 2.33 µM in assay [1], 3.78 µM in assay [2], 3.58 µM in assay [3] and 1.68 µM in assay [4].

As for `C=C1C(=O)[C@]23[C@H](O)[C@H]1CC[C@H]2[C@]12C=C[C@H](O)C(C)(C)[C@H]1[C@H](O)[C@]3(O)OC2`, the half-maximal inhibitory concentration (IC50) was 25.5 µM in [1], 61.1 µM in assay [2], 303 µM in [3] and 41.1 µM in assay [4].

Turning to `C=C1C(=O)[C@]23[C@H](OC(=O)/C=C/c4ccc(F)cc4)[C@H]1CC[C@H]2[C@]12C=CCC(C)(C)[C@H]1[C@H](O)[C@]3(O)OC2`, the IC50 in assay [1] came to 2.58 µM; in assay [2], 5.11 µM; in assay [3], 2.51 µM; in assay [4] it was 1.34 µM.

For the compound `C=C1C(=O)[C@]23[C@H](OC(=O)/C=C/c4cccc([N+](=O)[O-])c4)[C@H]1CC[C@H]2[C@]12C=CCC(C)(C)[C@H]1[C@H](O)[C@]3(O)OC2`, the half-inhibitory concentration (IC50) in assay [1] worked out at 1.77 µM; in assay [2], 2.47 µM; in [3], 1.37 µM; in assay [4] it was 0.58 µM.

Turning to `C=C1C(=O)[C@]23[C@H](O)[C@H]1CC[C@H]2[C@@]12CO[C@@]3(O)[C@@H](O)[C@@H]1C(C)(C)C[C@H]1O[C@H]12`, the half-maximal inhibitory concentration (IC50) amounted to 5.77 µM in assay [1]; 8.81 µM in [5]; 11.2 µM in assay [6]; 7.74 µM in assay [7]; 5.74 µM in assay [2]; 21.6 µM in assay [8]. For the same compound, the IC50 in assay [9] came to 21 µM; in [3], 5.37 µM; in assay [11] it was 13.7 µM; in assay [4] it was 1.59 µM. Further, the outcome in assay [12] and in [13] was inactive. In addition, in assay [10], the “Ratio IC50” value is listed as less than 1.

With `C=C1C(=O)[C@]23[C@H](OC(=O)/C=C/c4ccc(OC)cc4)[C@H]1CC[C@H]2[C@]12C=CCC(C)(C)[C@H]1[C@H](O)[C@]3(O)OC2`, the IC50 in assay [1] was found to be 2.42 µM; in assay [2], 2.91 µM; in assay [3], 0.95 µM; in assay [4] it was 0.88 µM.

Regarding `C=C1C(=O)[C@]23[C@H](OC(=O)/C=C/c4cc(OC)c(OC)c(OC)c4)[C@H]1CC[C@H]2[C@]12C=CCC(C)(C)[C@H]1[C@H](O)[C@]3(O)OC2`, the IC50 in [1] was found to be 2.44 µM; in assay [2], 3.91 µM; in [3] it was 2.36 µM; in assay [4], 0.55 µM.

As for `C=C1C(=O)[C@]23[C@H](OC(=O)c4ccccc4C(F)(F)F)[C@H]1CC[C@H]2[C@]12C=CCC(C)(C)[C@H]1[C@H](O)[C@]3(O)OC2`, the IC50 in assay [1] is 3.18 µM; in assay [2], 2.46 µM; in [3], 2.66 µM; in assay [4], 2.96 µM.

As to `C=C1C(=O)[C@]23[C@H](OC(=O)CCCCCCC)[C@H]1CC[C@H]2[C@]12C=CCC(C)(C)[C@H]1[C@H](O)[C@]3(O)OC2`, the 50% inhibitory concentration (IC50) was determined as 4.34 µM in [1], 2.71 µM in [2], 2.44 µM in assay [3] and 3 µM in [4]. In addition, the result in assay [12] and in assay [13] was inactive.

On to `C=C1C(=O)[C@]23[C@H](OC(=O)c4ccccc4C(F)(F)F)[C@H]1CC[C@H]2[C@]12C=CC(=O)C(C)(C)[C@H]1[C@H](O)[C@]3(O)OC2`, for which the IC50 was determined as 2.93 µM in [1], 3.61 µM in assay [2], 3.84 µM in [3] and 2.61 µM in assay [4].
